Compound activity from PubChem BioAssay.
ERAP1 HTS inh: ERAP1 (human) enzyme inhibition; recombinant ERAP1, Leu-AMC fluorescence, 60 min; Q9NZ08; hit rate 0.15% among 340,000; inhibition, % at 10.7 µM;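 active = mean replicate inhibition of at least 30%, or all replicates individually reaching that 30% level; inactive = mean below 30% and not every replicate reaching it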;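 note: 0% = neutral control wells and 100% = L-leucinethiol positive control wells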
PGC1a acetyl inh: modulators of PGC1a acetylation. U2OS PGC1a acetylation, AlphaScreen anti-acetyl-lysine; with virally co-expressed GCN5 acetyltransferase. inhibition, % at 15.6 µM. hit rate 0.17% among 350,000. AID 651687;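 active = every replicate shows inhibition of at least 40%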;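 note: 0% = neutral control wells and 100% = positive control wells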
Cneo AK release: Cryptococcus neoformans lysis via adenylate kinase release; C. neoformans lysis, adenylate kinase release luminescence, 4 h; normalised: neutral wells 0, clomiphene wells 100; lysis activity, % at 15 µM; hit rate 0.2% among 360,000; AID 651654;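 active = mean lysis activity across replicates of at least 80%, whatever share of replicates individually reach that level; inactive = mean lysis activity below 80%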
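Material – Cryptococcus neoformans yeast cells · Quantity – 5 × 10^6 yeast cells/mL · Buffer or medium – YPD medium · Compound – single dose · Timing – 4 h static compound exposure, 37 °C, read 1 h post-reagent · Signal – adenylate kinase release luminescence · Read-out basis – lysis from increased AK signal · Benchmarks – Clomiphene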
FGF22 binding: binders of recombinant human FGF22 by thermal shift; Q9HCT0; AID 651658; hit rate 1.5% among 340,000; activity (Tm shift, normalised), % at 9.99 µM; SYPRO orange fluorescence; percent of sucrose octasulfate shift, DMSO zero;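 active = mean Tm shift, scaled 0 neutral to 100 positive control, at about 1.3% or above, every replicate too, limit read from the data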
Target sequence (Q9HCT0 whole entry, looked up): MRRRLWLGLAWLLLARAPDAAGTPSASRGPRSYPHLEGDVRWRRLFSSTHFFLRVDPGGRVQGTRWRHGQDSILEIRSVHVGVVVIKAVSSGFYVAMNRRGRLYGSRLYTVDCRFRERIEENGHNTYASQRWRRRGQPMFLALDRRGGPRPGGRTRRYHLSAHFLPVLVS
Env fusion inh: HIV envelope-mediated fusion inhibition. HeLa-JRFL Env/CEM21 cell fusion, luciferase. inhibition, % at 12.3 µM. hit rate 1.1% among 360,000;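 active = mean replicate inhibition score of at least 50 and every replicate individually at or above 50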;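 note: 0% = plate neutral controls and 100% = maraviroc near 300 nM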
rRNA inh HTS: inhibits bacterial ribosomal RNA function over humanized ribosomes; E. coli WT GFP vs humanized-ribosome RFP mutants, fluorescence, 24 h; stronger effect = lower value; DMSO median 0, no signal -100; GFP signal change (wild-type ribosome), % (concentration not given with the values); hit rate 1.6% among 350,000;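 active = significant combined selectivity score with lowered wild-type GFP, culture density cut under 30%, mutant RFP and density less affected; inactive = any of these conditions unmet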
Numbers without * were called inactive; ? = inconclusive; nt = no result given; ! = not active in a repeat; [ ] = another dose, or the depositor's remark. Shown are actives, neighbours in structure and some others; about 3.5% of the full set was active somewhere.

SMILES | ERAP1 HTS inh | PGC1a acetyl inh | Cneo AK release | FGF22 binding | Env fusion inh | rRNA inh HTS
CC(C)(C)c1ccc(C(=O)O/N=C(\N)c2ccccn2)cc1 | 4.0 | -8.7 | -9.2 | 0.0 | -32.8 | -11.3
C[C@@H]1CN([C@H](C)CO)C(=O)c2cc(NC(=O)CCCCCC(=O)Nc3ccccc3N)ccc2O[C@@H](C)CCCCO[C@@H]1CN(C)S(=O)(=O)c1ccc(Cl)cc1 | 2.4 | 15.9 | -0.1 | -0.2 | 0.2[16.7 µM] | 0.2
COc1cccc(C(=O)Nc2ccc3c(c2)OC[C@H](C)N(CCc2ccccc2)C[C@@H](C)[C@@H](OC)CN(C)C3=O)c1 | 0.9 | -0.7 | 55.6 | 0.5 | -27.8 | -24.8*!
O=C1c2cccnc2C(Nc2ccc(S(=O)(=O)N3CCCCC3)cc2)N1Cc1ccccc1 (stereo not given) | nt | 4.0 | nt | nt | 83.7* | nt
CN1CCN(NC(=S)NC2CCCC2)CC1 | -4.3 | 1.6 | nt | 43.3* | -29.4 | nt
O=C(CSc1ccc(Cl)cc1)NCc1ccncc1 | -1.2 | 2.5 | 0.9 | 43.0* | 1.5 | 5.0
C=CCNC(=O)Nc1ccc(Cl)cn1 | -0.4 | nt | nt | 43.0* | -6.7 | -2.2
CC1CCN(S(=O)(=O)c2cc(C(=O)N3CCN(c4ccccc4)CC3)ccc2Br)CC1 | -2.0 | -1.2 | 1.7 | 42.5 | 72.1* | -7.9
CC(=O)Nc1cccc(NC(=O)c2ccc(COc3ccccc3)cc2)c1 | 2.5 | 7.4 | -4.7 | 42.9* | -9.3 | 1.2
O=C(Nc1nnc(S(=O)(=O)N2CCOCC2)s1)c1ccccc1Cl | -0.8 | -17.1 | 1.9 | 0.1 | -2.7 | 3.3
COc1ccc(/C=N/NC(=O)c2cc(C34CC5CC(CC(C5)C3)C4)[nH]n2)cc1OC | 9.0 | nt | nt | -0.2 | 4.4 | 4.2
COc1ccc(CCN=C(C)C2=C(O)C(c3ccccc3)OC2=O)cc1OC (stereo not given) | 4.7 | nt | nt | 42.9* | 18.7 | -22.2
CCCCN(C(=O)c1cc(S(=O)(=O)N2CCCCC2)ccc1Cl)c1c(N)n(CC(C)C)c(=O)[nH]c1=O | 1.3 | 1.8 | 0.6 | 0.2 | -35.7 | 9.7
Cc1nn(-c2ccccc2)c(C)c1/C=C1\C(=O)N(C)C(=S)N1C | 1.6 | -43.2 | nt | 43.3* | -8.7 | -35.6
COc1cccc(C(=O)Nc2ccc3c(c2)OC[C@@H](C)N(CCc2ccccc2)C[C@@H](C)[C@@H](OC)CN(C)C3=O)c1 | 1.4 | -3.7 | -3.2 | 0.2 | nt | -5.2
CC(=O)c1ccc(N2CC(C)(C)C2=O)cc1 | 2.9 | 6.9 | -1.0 | 43.0* | -2.9 | 18.7
COC(=O)N/N=C/c1ccc([N+](=O)[O-])s1 | nt | 1.0 | 8.3 | nt | nt | nt
O=C(C[C@@H]1CC[C@@H](NC(=O)c2cccc(F)c2)[C@H](CO)O1)NCc1ccc(Oc2ccccc2)cc1 | 3.0 | -5.9 | -2.5 | 0.0 | 16.9[16.7 µM] | -3.7
O=C(C[C@H]1C[C@@H]2c3cc(NC(=O)c4ccc5c(c4)OCO5)ccc3O[C@@H]2[C@H](CO)O1)NCc1ccc(Oc2ccccc2)cc1 | 1.9 | 1.2 | 47.4 | -0.3 | 23.6[16.7 µM] | -6.6
C[C@H]1CN([C@@H](C)CO)C(=O)c2cccc(NC(=O)c3nc4ccccc4s3)c2O[C@H]1CN(C)Cc1ccccc1 | -0.6 | nt | -3.4 | -0.2 | 12.1[16.7 µM] | -9.4
C[C@@H]1CCCCO[C@@H](CN(C)Cc2ccccc2)[C@H](C)CN([C@H](C)CO)C(=O)c2cc(N(C)C)ccc2O1 | nt | 7.3 | nt | nt | 16.9[16.7 µM] | 2.1
COC(=O)C1=C(C)N(Cc2cccc(C(F)(F)F)c2)C(=NCc2ccc(C(F)(F)F)cc2)NC1c1ccc(Cl)cc1 (stereo not given) | -2.9 | nt | nt | 40.7 | ? | -48.2
CC(=O)c1cccc(NC(=O)CN(C)S(=O)(=O)c2ccccc2)c1 | 6.2 | -12.3 | 0.8 | 43.5* | 21.8 | 4.2
C/C(=N\NC(=O)c1cc(C)nc2ccccc12)c1cccc(Cl)c1 | -3.2 | nt | 0.4 | -0.1 | 1.0 | -0.1
C[C@@H]1CN([C@H](C)CO)C(=O)c2cccc(NS(C)(=O)=O)c2O[C@@H]1CN(C)Cc1ccc(C(F)(F)F)cc1 | 3.0 | -31.6 | 5.7 | 0.2 | 18.9[16.7 µM] | -1.4
SMILES | ERAP1 HTS inh | PGC1a acetyl inh | Cneo AK release | FGF22 binding | Env fusion inh | rRNA inh HTS
COc1ccccc1NC(=O)N[C@H]1CC[C@@H](CCn2cc(-c3ccccc3)nn2)O[C@H]1CO | -1.5 | 6.4 | 3.6 | -0.1 | 3.6[16.7 µM] | -1.0
CC(=O)Nc1ccc(S(=O)(=O)N2CCCC2C(=O)Nc2ccc3c(c2)OCCO3)cc1 (stereo not given) | 0.4 | -6.3 | 2.6 | 43.9* | -1.3 | 1.6
Cc1ccc(N(Cc2ccc(C(=O)NCC3CCCO3)cc2)S(C)(=O)=O)cc1C (stereo not given) | 3.8 | nt | nt | 43.4* | -2.1 | 4.2
CCC(C)NC(=O)C1CCCN(S(=O)(=O)c2ccc3c(c2)CC(C)N3C(C)=O)C1 (stereo not given) | 0.4 | 7.2 | -0.8 | -0.3 | 58.7* | 2.2
C=CCn1c(O)c(C2=c3ccccc3=NC2=O)sc1=Nc1ccc(O)cc1 | -2.8 | -4.5 | 6.0 | -0.2 | -8.5 | -8.0*
Cc1cccc(OCCn2c(-c3ccco3)nc3ccccc32)c1 | nt | nt | 2.6 | nt | -107.9 | nt
O=C(NC[C@H]1[C@H](c2ccccc2)[C@H](CO)N1C(=O)Cc1cccnc1)C1CCC1 | nt | -0.2 | 81.1* | nt | nt | 2.6
O=c1c2c([nH]n1-c1ccccc1)CCCC2 | -4.1 | 6.4 | nt | 0.2 | 5.8 | 21.4
CC(=O)Nc1nc(-c2ccc([N+](=O)[O-])cc2)cs1 | -1.7 | nt | nt | 0.2 | -14.9 | 7.6
COc1ccc(OC)c(-n2c(-c3cc(-c4ccco4)[nH]n3)n[nH]c2=S)c1 | -2.4 | 7.9 | nt | 0.0 | -25.2 | 3.4
COc1ccc(N2CCN(Cc3nc(-c4ccccc4)no3)CC2)cc1 | -2.5 | -4.8 | nt | -0.5 | 10.8 | -19.0*
O=C1CCC(C(=O)N2CCCCO2)CN1CCc1ccc(Cl)cc1 (stereo not given) | 4.4 | -5.6 | 1.6 | 0.0 | -18.9 | -1.0
CN(C)c1nc(Cl)nc(N(C#N)CCOc2ccccc2)n1 | 1.2 | -4.4 | nt | 43.4* | -8.3 | -30.3
CCOc1ccccc1N1CCN(C(=O)c2c(C)noc2C)CC1 | nt | -1.5 | -0.4 | nt | nt | nt
COc1ccccc1N/C(N)=N/c1nc(CSc2ccc(C)cc2)cc(=O)[nH]1 | nt | -7.5 | -1.5 | nt | 67.5* | nt
O=C(O)CCC(=O)N1CCCC1 | 2.5 | nt | nt | 42.9* | -30.0 | nt
CCCc1oc(C(=O)O)cc1CN | 0.5 | 6.3 | 0.2 | nt | 2.9 | 10.4
O=C(/C=C/c1cn(-c2ccccc2)nc1-c1cccs1)NCCN1CCOCC1 | -8.4 | -5.2 | -6.9 | 40.6 | -5.8 | -30.4*
COc1cc(S(=O)(=O)Nc2ccc3cn[nH]c3c2)ccc1Cl | 0.4 | -0.1 | nt | 44.0* | 20.5 | -29.1
Cc1cccc(COCC(Cc2ccccc2)N2CCN(C(=O)c3ccc(Cl)c(Cl)c3)CCC2=O)c1 (stereo not given) | -3.6 | -7.5 | -2.7 | -0.2 | 95.4* | -4.3
Cc1nc(SCC(=O)NCCc2ccc(Cl)cc2)nc(C)c1C | -1.1 | -32.1 | nt | 0.1 | nt | -28.5*
O=C([C@H]1[C@H](CO)[C@H]2Cn3c(ccc(-c4cccnc4)c3=O)[C@@H]1N2Cc1cccnc1)N1CCOCC1 | 1.0 | nt | 0.4 | 0.3 | nt | -1.4
Cc1ccc(C(=O)O/N=C(\N)c2ccccn2)cc1 | 0.4 | -6.3 | -10.4 | -0.3 | 62.4* | 5.9
COc1ccc(C(C)=NNC(=O)c2cccc(S(=O)(=O)N3CCCC3)c2)cc1 | 0.0 | -4.5 | -3.3 | 0.0 | 12.8 | 16.7
